The source made the active and inactive calls. No cut-off for these calls is given here.
Columns and labels:
U2OS [1] = experiment: Inhibition of colony formation in human U2OS cells assessed as reduction in colony number and size incubated for 12 days by Giemsa staining based analysis; type: functional, cell-based; conditions: dose 5-10 µM, time 12.0 day
Procedure, shortened: (§1)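 Seeded at 150 cells/well in 12-well plates with 0, 5 or 10 μM inhibitor; 12 days at 37 °C. Colonies fixed 10 min in methanol, stained 20 min with 10% Giemsa and photographed.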

KHOS/NP [2] = experiment: Effect on CDK9 protein expression in human KHOS/NP cells at 2.5 to 20 uM incubated for 48 hrs by Western blot analysis; type: functional, cell-based; conditions: dose 2.5-20 µM
Procedure, shortened: (§2)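 Cells seeded in 6-well plates (6 × 10^5 cells/well) and treated with 2.5, 5, 10, 20 μM for 48 h. RIPA lysates resolved by SDS-PAGE and blotted to nitrocellulose. Primary antibodies to CDK9, RNAPII ser2, total RNAPII, MCL-1, BIRC5 and tubulin (1:1000, 4 °C overnight), then IR-dye secondaries; infrared imaging. Densitometry relative to tubulin, mean ± SE in triplicate.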

KHOS/NP [3] = experiment: Effect on RNAPII total protein expression in human KHOS/NP cells at 2.5 to 20 uM incubated for 48 hrs by Western blot analysis; type: functional, cell-based; conditions: dose 2.5-20 µM; procedure, shortened: as §2
U2OS [4] = experiment: Induction of apoptosis in human U2OS cells assessed as early apoptotic cells at 10 uM by Annexin V/PI staining based flow cytometry analysis (reference value: 5%); type: functional
KHOS/NP [5] = experiment: Inhibition of cell migration in human KHOS/NP cells at 10 uM by wound healing assay; type: functional, cell-based; conditions: time 24-72 hrs
Procedure, shortened: (§3)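 Monolayers of 4 × 10^5 cells/well in 6-well plates, grown overnight, scratched with two parallel lines, then exposed to 10 μM in 2% FBS medium for 72 h. Photographed at 0, 24, 48, 72 h; width measured at five sites per image. Migration distance = (width at 0 h − width at time point)/2.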

U2OS [6] = experiment: Antitumor activity against human U2OS cells cultured as 3D spheroids assessed as reduction in spheroid diameter at 10 uM incubated for 12 days with media replacement for every 24 to 48 hrs and measured every 2 days by Calcein AM staining based fluorescence microscopic analysis relative to control; type: functional; set-up: scale not given: the % may be the effect or the level left; conditions: time 12 day
Procedure, shortened: (§4)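 Spheroids grown in 3D hydrogel culture plates, 2 × 10^5 cells/well, with 10 μM inhibitor added at seeding; untreated cells as blank control. 37 °C, 5% CO2, medium changed every 24–48 h. Diameter photographed every 2 days; at 12 days spheroids harvested, stained 15 min with 0.25 μM Calcein AM and imaged by fluorescence microscopy. Mean ± SE of 2 experiments in triplicate.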

U2OS [7] = experiment: Inhibition of cell migration in human U2OS cells at 10 uM by wound healing assay; type: functional, cell-based; conditions: time 24-72 hrs; procedure, shortened: as §3
KHOS/NP [8] = experiment: Inhibition of colony formation in human KHOS/NP cells assessed as reduction in colony number and size incubated for 12 days by Giemsa staining based analysis; type: functional, cell-based; conditions: dose 5-10 µM, time 12.0 day; procedure, shortened: as §1
[9] = target: Cyclin-dependent kinase 9 (Homo sapiens) (UniProt P50750); experiment: Inhibition of CDK9 in human KHOS/NP cells assessed as reduction in phosphorylated RNAPII protein expression at Ser2 residue incubated for 48 hrs by Western blot analysis; type: cell-based; conditions: dose 2.5-20 µM; procedure, shortened: as §2
Chain of Cyclin-dependent kinase 9 (Homo sapiens) (P50750 whole entry): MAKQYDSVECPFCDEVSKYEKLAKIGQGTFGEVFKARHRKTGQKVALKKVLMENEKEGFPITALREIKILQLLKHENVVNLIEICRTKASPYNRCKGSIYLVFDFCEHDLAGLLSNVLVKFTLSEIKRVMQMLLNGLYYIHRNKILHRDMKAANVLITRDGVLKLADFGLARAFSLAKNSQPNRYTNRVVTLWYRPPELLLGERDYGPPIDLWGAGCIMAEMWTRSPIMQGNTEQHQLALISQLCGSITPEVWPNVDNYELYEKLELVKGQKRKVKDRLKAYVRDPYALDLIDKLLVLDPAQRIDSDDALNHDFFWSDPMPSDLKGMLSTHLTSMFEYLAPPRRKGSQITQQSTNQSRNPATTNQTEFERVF

U2OS [10] = experiment: Induction of apoptosis in human U2OS cells assessed as late apoptotic cells at 10 uM by Annexin V/PI staining based flow cytometry analysis (reference value: 0.4%); type: functional
[11] = target: Cyclin-dependent kinase 9 (Homo sapiens) (UniProt P50750); experiment: Inhibition of CDK9 in human KHOS/NP cells assessed as reduction in BIRC5 protein expression incubated for 48 hrs by Western blot analysis; type: cell-based; conditions: dose 2.5-20 µM; procedure, shortened: as §2
U2OS [12] = experiment: Cytotoxicity against human U2OS cells assessed as inhibition of cell proliferation incubated for 5 days by MTT assay; type: functional, cell-based
Procedure, shortened: (§5)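 Cells in RPMI 1640 with 10% FBS, seeded at 4 × 10^3 cells/well in 96-well plates and exposed to 0, 2.5, 5, 10, 20 μM for 5 days. MTT (5 mg/mL stock) added for 4 h at 37 °C; formazan dissolved in acid isopropanol and read at 490 nm. IC50 from the dose–response; mean ± SE of 2 experiments in triplicate.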

KHOS/NP [13] = experiment: Cytotoxicity against human KHOS/NP cells assessed as morphological changes incubated for 3 days by microscopic analysis; type: functional, cell-based; conditions: dose 2.5-20 µM, time 3.0 day
Procedure, shortened: (§6)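 Cells treated with 0, 2.5, 5, 10, 20 μM for 72 h, then examined by light microscopy for morphology and number of viable cells.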

KHOS/NP [14] = experiment: Induction of apoptosis in human KHOS/NP cells assessed as late apoptotic cells at 10 uM by Annexin V/PI staining based flow cytometry analysis (reference value: 0.3%); type: functional
[15] = target: Cyclin-dependent kinase 9 (Homo sapiens) (UniProt P50750); experiment: Inhibition of CDK9 in human U2OS cells assessed as reduction in BIRC5 protein expression incubated for 48 hrs by Western blot analysis; type: cell-based; conditions: dose 2.5-20 µM; procedure, shortened: as §2
[16] = target: Cyclin-dependent kinase 9 (Homo sapiens) (UniProt P50750); experiment: Inhibition of CDK9 in human KHOS/NP cells assessed as reduction in MCL-1 protein expression incubated for 48 hrs by Western blot analysis; type: cell-based; conditions: dose 2.5-20 µM; procedure, shortened: as §2
U2OS [17] = experiment: Induction of apoptosis in human U2OS cells assessed as dead cells at 10 uM by Annexin V/PI staining based flow cytometry analysis (reference value: 0.1%); type: functional
KHOS/NP [18] = experiment: Cytotoxicity against human KHOS/NP cells assessed as inhibition of cell proliferation incubated for 5 days by MTT assay; type: functional, cell-based; procedure, shortened: as §5
[19] = target: Cyclin-dependent kinase 9 (Homo sapiens) (UniProt P50750); experiment: Inhibition of CDK9 in human U2OS cells assessed as reduction in phosphorylated RNAPII protein expression at Ser2 residue incubated for 48 hrs by Western blot analysis; type: cell-based; conditions: dose 2.5-20 µM; procedure, shortened: as §2
U2OS [20] = experiment: Induction of apoptosis in human U2OS cells assessed as viable cells at 10 uM by Annexin V/PI staining based flow cytometry analysis (reference value: 94.5%); type: functional; conditions: read-out: Activity
[21] = target: Cyclin-dependent kinase 9 (Homo sapiens) (UniProt P50750); experiment: Inhibition of CDK9 in human U2OS cells assessed as reduction in MCL-1 protein expression incubated for 48 hrs by Western blot analysis; type: cell-based; conditions: dose 2.5-20 µM; procedure, shortened: as §2
KHOS/NP [22] = experiment: Antitumor activity against human KHOS/NP cells cultured as 3D spheroids assessed as reduction in spheroid diameter at 10 uM incubated for 12 days with media replacement for every 24 to 48 hrs and measured every 2 days by Calcein AM staining based fluorescence microscopic analysis relative to control; type: functional; set-up: scale not given: the % may be the effect or the level left; conditions: time 12 day; procedure, shortened: as §4
KHOS/NP [23] = experiment: Induction of apoptosis in human KHOS/NP cells assessed as early apoptotic cells at 10 uM by Annexin V/PI staining based flow cytometry analysis (reference value: 5.3%); type: functional
U2OS [24] = experiment: Cytotoxicity against human U2OS cells assessed as reduction in viable cell number incubated for 3 days by microscopic analysis; type: functional, cell-based; conditions: dose 2.5-20 µM, time 3.0 day; procedure, shortened: as §6
KHOS/NP [25] = experiment: Induction of apoptosis in human KHOS/NP cells assessed as viable cells at 10 uM by Annexin V/PI staining based flow cytometry analysis (reference value: 94.1%); type: functional; conditions: read-out: Activity
U2OS [26] = experiment: Cytotoxicity against human U2OS cells assessed as morphological changes incubated for 3 days by microscopic analysis; type: functional, cell-based; conditions: dose 2.5-20 µM, time 3.0 day; procedure, shortened: as §6
KHOS/NP [27] = experiment: Cytotoxicity against human KHOS/NP cells assessed as reduction in viable cell number incubated for 3 days by microscopic analysis; type: functional, cell-based; conditions: dose 2.5-20 µM, time 3.0 day; procedure, shortened: as §6
U2OS [28] = experiment: Effect on RNAPII total protein expression in human U2OS cells at 2.5 to 20 uM incubated for 48 hrs by Western blot analysis; type: functional, cell-based; conditions: dose 2.5-20 µM; procedure, shortened: as §2
U2OS [29] = experiment: Effect on CDK9 protein expression in human U2OS cells at 2.5 to 20 uM incubated for 48 hrs by Western blot analysis; type: functional, cell-based; conditions: dose 2.5-20 µM; procedure, shortened: as §2

COc1ccccc1-c1cc(Nc2cccc(CS(N)(=O)=O)c2)ncn1
inhibition (U2OS [1]): Dose-Dependent Effect
Activity (KHOS/NP [2]): inactive
Activity (KHOS/NP [3]): inactive
Activity (U2OS [4]): 6.4%
inhibition (KHOS/NP [5]): Dose-Dependent Effect
Activity (U2OS [6]): 57.4%
inhibition (U2OS [7]): Dose-Dependent Effect
inhibition (KHOS/NP [8]): Dose-Dependent Effect
inhibition [9]: Dose-Dependent Effect
Activity (U2OS [10]): 1.5%
inhibition [11]: Dose-Dependent Effect
IC50 (U2OS [12]; 120 h): 5.8 µM
Activity (U2OS [12]; time 5.0 day): Dose-Dependent Effect
Activity (KHOS/NP [13]): Dose-Dependent Effect
Activity (KHOS/NP [14]): 6%
inhibition [15]: Dose-Dependent Effect
inhibition [16]: Dose-Dependent Effect
Activity (U2OS [17]): 0.3%
IC50 (KHOS/NP [18]; 120 h): 6.5 µM
Activity (KHOS/NP [18]; time 5.0 day): Dose-Dependent Effect
inhibition [19]: Dose-Dependent Effect
viability at 10 µM (U2OS [20]): 91.8%
inhibition [21]: Dose-Dependent Effect
Activity (KHOS/NP [22]): 48.8%
Activity (KHOS/NP [23]): 2.8%
Activity (U2OS [24]): Dose-Dependent Effect
viability at 10 µM (KHOS/NP [25]): 88.5%
Activity (U2OS [26]): Dose-Dependent Effect
Activity (KHOS/NP [27]): Dose-Dependent Effect
Activity (U2OS [28]): inactive
Activity (U2OS [29]): inactive

Reference: ChEMBL document CHEMBL5647695, “Cyclin-dependent kinase 9 (CDK9) is a novel prognostic marker and therapeutic target in osteosarcoma” (EBioMedicine, 2019)
